Test results reported in ChEMBL document CHEMBL3232844, “Synthesis and structure activity relationships of schweinfurthin indoles” (2014).

Key:
Assay type in all cases: functional
[1] = tested on: CCRF-CEM; experiment: Cytotoxicity against human CCRF-CEM cells
[2] = tested on: HL-60(TB); experiment: Cytotoxicity against human HL-60(TB) cells
Procedure, shortened: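 Tested within the NCI 60-cell-line screen, with GI50 as the read-out. Values are the average of two independent experiments. The lowest concentration tested was 10 nM.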

[3] = tested on: K562; experiment: Cytotoxicity against human K562 cells
Procedure, shortened: (§1)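 Tested in a 60-cell-line human tumor panel screen; the read-out is growth inhibition, reported as GI50 for each cell line.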

[4] = tested on: SR; experiment: Cytotoxicity against human SR cells
Procedure, shortened: (§2)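 Cell line run as part of the 60-cell-line screening panel; growth inhibition was reported as a GI50 for each line.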

[5] = tested on: A549; experiment: Cytotoxicity against human A549 cells; procedure, shortened: as §1
[6] = tested on: HOP-62; experiment: Cytotoxicity against human HOP62 cells; procedure, shortened: as §1
[7] = tested on: NCI-H226; experiment: Cytotoxicity against human NCI-H226 cells; procedure, shortened: as §1
[8] = tested on: NCI-H23; experiment: Cytotoxicity against human NCI-H23 cells; procedure, shortened: as §1
[9] = tested on: COLO 205; experiment: Cytotoxicity against human COLO205 cells; procedure, shortened: as §1
[10] = tested on: HCC 2998; experiment: Cytotoxicity against human HCC2998 cells; procedure, shortened: as §1
[11] = tested on: HCT-116; experiment: Cytotoxicity against human HCT116 cells; procedure, shortened: as §1
[12] = Cytotoxicity against human HCT15 cells; procedure, shortened: as §1
[13] = tested on: HT-29; experiment: Cytotoxicity against human HT-29 cells; procedure, shortened: as §1
[14] = tested on: KM12; experiment: Cytotoxicity against human KM12 cells; procedure, shortened: as §1
[15] = tested on: SF-268; experiment: Cytotoxicity against human SF268 cells; procedure, shortened: as §1
[16] = tested on: SF-295; experiment: Cytotoxicity against human SF295 cells; procedure, shortened: as §1
[17] = tested on: SF-539; experiment: Cytotoxicity against human SF539 cells; procedure, shortened: as §1
[18] = tested on: SNB-19; experiment: Cytotoxicity against human SNB19 cells; procedure, shortened: as §1
[19] = tested on: SNB-75; experiment: Cytotoxicity against human SNB75 cells; procedure, shortened: as §2
[20] = tested on: LOX IMVI; experiment: Cytotoxicity against human LOXIMVI cells; procedure, shortened: as §1
[21] = tested on: M14; experiment: Cytotoxicity against human M14 cells; procedure, shortened: as §1
[22] = tested on: MDA-MB-435; experiment: Cytotoxicity against human MDA-MB-435 cells; procedure, shortened: as §1
[23] = tested on: NCI-H322M; experiment: Cytotoxicity against human NCI-H322M cells; procedure, shortened: as §1
[24] = tested on: SK-MEL-2; experiment: Cytotoxicity against human SK-MEL-2 cells; procedure, shortened: as §1
[25] = Cytotoxicity against human UACC257 cells; procedure, shortened: as §2
[26] = Cytotoxicity against human UACC62 cells; procedure, shortened: as §2
[27] = tested on: IGROV-1; experiment: Cytotoxicity against human IGROV1 cells; procedure, shortened: as §1
[28] = Cytotoxicity against human OVCAR4 cells; procedure, shortened: as §1
[29] = Cytotoxicity against human OVCAR8 cells; procedure, shortened: as §1
[30] = Cytotoxicity against human NCI-ADR-RES cells; procedure, shortened: as §1
[31] = tested on: SK-OV-3; experiment: Cytotoxicity against human SKOV3 cells; procedure, shortened: as §1
[32] = tested on: 786-0; experiment: Cytotoxicity against human 786-0 cells; procedure, shortened: as §1
[33] = tested on: A498; experiment: Cytotoxicity against human A498 cells; procedure, shortened: as §1
[34] = tested on: ACHN; experiment: Cytotoxicity against human ACHN cells; procedure, shortened: as §1
[35] = tested on: CAKI-1; experiment: Cytotoxicity against human Caki1 cells; procedure, shortened: as §1
[36] = tested on: RXF 393; experiment: Cytotoxicity against human RXF393 cells; procedure, shortened: as §1
[37] = tested on: SN12C; experiment: Cytotoxicity against human SN12C cells; procedure, shortened: as §1
[38] = tested on: TK-10; experiment: Cytotoxicity against human TK10 cells; procedure, shortened: as §2
[39] = Cytotoxicity against human UO31 cells; procedure, shortened: as §2
[40] = tested on: DU-145; experiment: Cytotoxicity against human DU145 cells; procedure, shortened: as §1
[41] = tested on: MDA-MB-231; experiment: Cytotoxicity against human MDA-MB-231 cells; procedure, shortened: as §1
[42] = tested on: BT-549; experiment: Cytotoxicity against human BT549 cells; procedure, shortened: as §1
[43] = tested on: MDA-MB-468; experiment: Cytotoxicity against human MDA-MB-468 cells; procedure, shortened: as §1
[44] = read-out: pLC50 (the source's name) (converted)

Structure (SMILES): COc1cc(/C=C/c2cc(O)c3c(CC=C(C)C)c[nH]c3c2)cc2c1O[C@]1(C)CC[C@@H](O)C(C)(C)[C@H]1C2
- GI50 [1]: 0.148 µM
- CC50 [1, 44]: 50.1 µM
- TGI ([1]; read-out: pTGI (converted)): 50.1 µM
- GI50 [2]: 0.251 µM
- CC50 [2, 44]: 50.1 µM
- TGI ([2]; read-out: pTGI (converted)): 18.6 µM
- GI50 [3]: 0.224 µM
- CC50 [3, 44]: 50.1 µM
- TGI ([3]; read-out: pTGI (converted)): 7.76 µM
- GI50 [4]: 0.295 µM
- CC50 [4, 44]: 50.1 µM
- TGI ([4]; read-out: pTGI (converted)): 50.1 µM
- GI50 [5]: 1.7 µM
- CC50 [5, 44]: 50.1 µM
- TGI ([5]; read-out: pTGI (converted)): 50.1 µM
- GI50 [6]: 0.234 µM
- CC50 [6, 44]: 50.1 µM
- GI50 [7]: 4.37 µM
- CC50 [7, 44]: 50.1 µM
- TGI ([7]; read-out: pTGI (converted)): 50.1 µM
- GI50 [8]: 0.427 µM
- CC50 [8, 44]: 50.1 µM
- TGI ([8]; read-out: pTGI (converted)): 22.4 µM
- GI50 [9]: 0.302 µM
- CC50 [9, 44]: 6.46 µM
- TGI ([9]; read-out: pTGI (converted)): 1.35 µM
- GI50 [10]: 3.02 µM
- CC50 [10, 44]: 50.1 µM
- TGI ([10]; read-out: pTGI (converted)): 50.1 µM
- GI50 [11]: 3.24 µM
- CC50 [11, 44]: 50.1 µM
- TGI ([11]; read-out: pTGI (converted)): 50.1 µM
- GI50 ([12]; HCT-15): 0.17 µM
- CC50 ([12]; HCT-15, read-out: pLC50 (the source's name) (converted)): 50.1 µM
- TGI ([12]; HCT-15, read-out: pTGI (converted)): 1.55 µM
- GI50 [13]: 0.132 µM
- CC50 [13, 44]: 50.1 µM
- TGI ([13]; read-out: pTGI (converted)): 2 µM
- GI50 [14]: 0.275 µM
- TGI ([14]; read-out: pTGI (converted)): 1.12 µM
- GI50 [15]: 1.02 µM
- CC50 [15, 44]: 50.1 µM
- TGI ([15]; read-out: pTGI (converted)): 50.1 µM
- GI50 ([16]; read-out: GI50): < 0.021 µM
- GI50 ([16]; read-out: pGI50 (converted)): 0.0316 µM
- CC50 [16, 44]: 0.513 µM
- TGI ([16]; read-out: pTGI (converted)): 0.135 µM
- GI50 [17]: 0.0407 µM
- CC50 [17, 44]: 2.95 µM
- TGI ([17]; read-out: pTGI (converted)): 0.257 µM
- GI50 [18]: 0.708 µM
- CC50 [18, 44]: 50.1 µM
- TGI ([18]; read-out: pTGI (converted)): 50.1 µM
- GI50 [19]: 0.055 µM
- CC50 [19, 44]: 50.1 µM
- TGI ([19]; read-out: pTGI (converted)): 50.1 µM
- GI50 [20]: 0.2 µM
- CC50 [20, 44]: 50.1 µM
- TGI ([20]; read-out: pTGI (converted)): 1.17 µM
- GI50 [21]: 0.251 µM
- TGI ([21]; read-out: pTGI (converted)): 1.02 µM
- GI50 [22]: 0.676 µM
- CC50 [22, 44]: 50.1 µM
- TGI ([22]; read-out: pTGI (converted)): 50.1 µM
- GI50 [23]: 10.5 µM
- CC50 [23, 44]: 50.1 µM
- TGI ([23]; read-out: pTGI (converted)): 50.1 µM
- GI50 [24]: 0.269 µM
- CC50 [24, 44]: 50.1 µM
- TGI ([24]; read-out: pTGI (converted)): 50.1 µM
- GI50 ([25]; UACC-257): 1.23 µM
- CC50 ([25]; UACC-257, read-out: pLC50 (the source's name) (converted)): 50.1 µM
- TGI ([25]; UACC-257, read-out: pTGI (converted)): 50.1 µM
- GI50 ([26]; UACC-62): 0.138 µM
- CC50 ([26]; UACC-62, read-out: pLC50 (the source's name) (converted)): 3.63 µM
- TGI ([26]; UACC-62, read-out: pTGI (converted)): 0.407 µM
- GI50 [27]: 0.417 µM
- CC50 [27, 44]: 50.1 µM
- TGI ([27]; read-out: pTGI (converted)): 50.1 µM
- GI50 ([28]; OVCAR-4): 5.25 µM
- CC50 ([28]; OVCAR-4, read-out: pLC50 (the source's name) (converted)): 50.1 µM
- TGI ([28]; OVCAR-4, read-out: pTGI (converted)): 50.1 µM
- GI50 ([29]; OVCAR-8): 12.9 µM
- CC50 ([29]; OVCAR-8, read-out: pLC50 (the source's name) (converted)): 50.1 µM
- TGI ([29]; OVCAR-8, read-out: pTGI (converted)): 50.1 µM
- GI50 [30]: 8.51 µM
- CC50 [30, 44]: 50.1 µM
- TGI ([30]; read-out: pTGI (converted)): 50.1 µM
- GI50 [31]: 3.55 µM
- LC50 [31]: 50.1 µM
- TGI ([31]; read-out: pTGI (converted)): 32.4 µM
- GI50 [32]: 0.0851 µM
- LC50 (concentration killing 50% of cells) [32]: 50.1 µM
- TGI ([32]; read-out: pTGI (converted)): 0.501 µM
- GI50 [33]: 0.129 µM
- CC50 [33, 44]: 50.1 µM
- TGI ([33]; read-out: pTGI (converted)): 0.724 µM
- GI50 [34]: 1.48 µM
- LC50 (concentration killing 50% of cells) [34]: 50.1 µM
- TGI ([34]; read-out: pTGI (converted)): 50.1 µM
- GI50 [35]: 0.263 µM
- LC50 [35]: 50.1 µM
- TGI ([35]; read-out: pTGI (converted)): 50.1 µM
- GI50 [36]: 0.0447 µM
- LC50 [36]: 12.9 µM
- TGI ([36]; read-out: pTGI (converted)): 0.457 µM
- GI50 [37]: 12 µM
- LC50 [37]: 50.1 µM
- TGI ([37]; read-out: pTGI (converted)): 50.1 µM
- GI50 [38]: 7.76 µM
- LC50 [38]: 50.1 µM
- TGI ([38]; read-out: pTGI (converted)): 50.1 µM
- GI50 ([39]; UO-31): 0.269 µM
- LC50 ([39]; UO-31): 50.1 µM
- TGI ([39]; UO-31, read-out: pTGI (converted)): 1.48 µM
- GI50 [40]: 3.55 µM
- LC50 (50% lethal concentration) [40]: 50.1 µM
- TGI ([40]; read-out: pTGI (converted)): 50.1 µM
- GI50 [41]: 0.724 µM
- LC50 [41]: 50.1 µM
- TGI ([41]; read-out: pTGI (converted)): 50.1 µM
- GI50 [42]: 0.107 µM
- CC50 [42, 44]: 50.1 µM
- TGI ([42]; read-out: pTGI (converted)): 13.2 µM
- GI50 [43]: 0.513 µM
- LC50 [43]: 46.8 µM
- TGI ([43]; read-out: pTGI (converted)): 9.33 µM
